Average skin reaction and No. of sensitive data for ten compounds are collected here from ChEMBL document CHEMBL1121508, “Synthesis of alpha-methylene-gamma-butyrolactones: a structure-activity relationship study of their allergenic power” (1980).

The structures appear in SMILES notation.

What all share (assay type): functional
The species named for test [1] is Cavia porcellus. The test is described as follows: Average skin reaction in guinea pig sensitized to alpha-methylene-gamma-butyrolactone (toxic). The method, boiled down: (§1)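 Female guinea pigs (albino Hartley and Himalayan spotted Füllingsdorf), 300–500 g, sensitized by Klečak's method. The hapten was emulsified in Freund's complete adjuvant and injected intradermally into the shaved nuchal region on alternate days, five injections in all. Skin reactions at elicitation were scored up to 3 (erythema plus swelling well beyond the test area) and 4 (necrosis or ulceration). Irritation thresholds were first set on untreated animals by the same elicitation procedure.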

The species named for test [2] is Cavia porcellus. The test is described as follows: Average skin reaction in guinea pig sensitized to the sesquiterpene alantolactone (toxic). In a few lines: as §1
The species entered for test [3] is Cavia porcellus. The test is described as follows: Average skin reaction in guinea pig sensitized to the sesquiterpene isoalantolactone (toxic). The method, boiled down: as §1
Test [4] is filed under the species Cavia porcellus. Briefly: Number of guinea pigs sensitized to alpha-methylene-gamma-butyrolactone (out of 10 guinea pigs). Note: test concentration or dose not given here. The method, boiled down: as §1
The species named for test [5] is Cavia porcellus. The test is described as follows: Number guinea pigs sensitized to the sesquiterpene alantolactone (out of 7 guinea pigs). Note: test concentration or dose not given here. The method, boiled down: as §1
The species named for test [6] is Cavia porcellus. Briefly: Number of guinea pigs sensitized to the sesquiterpene isoalantolactone (out of 8 guinea pigs). Note: test concentration or dose not given here. The method, boiled down: as §1
The species named for test [7] is Cavia porcellus. The test is described as follows: Average skin reaction in guinea pig sensitized to alpha-methylene-gamma-butyrolactone. In a few lines: as §1
Test [8] is filed under the species Cavia porcellus. The test is described as follows: Average skin reaction in guinea pig sensitized to the sesquiterpene alantolactone. In a few lines: as §1
For test [9], the species on record is Cavia porcellus. The test is described as follows: Average skin reaction in guinea pig sensitized to the sesquiterpene isoalantolactone. In a few lines: as §1
For test [10], the species on record is Cavia porcellus. Briefly: Average skin reaction in guinea pig sensitized to the sesquiterpene alantolactone*-toxic. The method, boiled down:
as §1

The species entered for test [11] is Cavia porcellus. The test is described as follows: Open Epicutaneous tests were performed on guinea pigs sensitized to alpha-methylene-gamma-butyrolactone. Note: test concentration or dose not given here. The method, boiled down: as §1

Regarding `C=C1CC(CCCCCCCCCCC)OC1=O` (stereo not given), the Average skin reaction came out at 1 in test [1], 0.9 in test [2] and 1.2 in test [3]. Besides, the No. of sensitive in [4] was 10; in [5], 7; in test [6], 8.

On to `C=C1CC(C)(c2ccccc2)OC1=O` (stereo not given), for which the Average skin reaction was found to be 0.4 in test [1], 1.1 in test [2] and 1.3 in test [3]. The No. of sensitive in [4] amounted to 5; in [5] it was 7; in test [6] it was 8.

Regarding `C=C1CC2(CCCc3ccccc32)OC1=O` (stereo not given), the Average skin reaction is reported as 0.9 in [7], 1.7 in [2] and 2 in test [3]. The No. of sensitive amounted to 10 in test [4], 7 in [5] and 8 in test [6].

Take `C=C1CC(c2ccccc2)OC1=O` (stereo not given): the Average skin reaction came to 1.4 in test [1], 1.1 in test [2] and 1.5 in test [3]. In addition, the No. of sensitive in test [4] is reported as 10; in test [5], 7; in test [6] it was 8.

Regarding `C=C1C(=O)OC2CCCCC12` (stereo not given), the Average skin reaction in [7], in test [8] and in [9] was 0.1 in each case. For the same compound, the No. of sensitive came to 3 in test [4], 1 in [5] and 1 in [6].

As for `C=C1CC(C(C)C)(C(C)C)OC1=O`, the Average skin reaction in test [7] is 0; in test [10], 0.6; in test [9], 0.5. For the same compound, the values for the No. of sensitive in [4], in [5] and in test [6] were 0, 6 and 6, respectively.

On to `C=C1CC(c2ccccc2)(c2ccccc2)OC1=O`, for which the Average skin reaction came to 0.9 in test [8], 0.4 in test [9] and 0 in test [11]. Further, the No. of sensitive is on record as 0 in test [4], 7 in test [5] and 5 in [6].

As to `C=C1CC2(CCCCC2)OC1=O`, the Average skin reaction was 0.1 in test [7], 0.5 in test [8] and 0.8 in test [9]. Also, the No. of sensitive turned out to be 2 in test [4], 5 in [5] and 8 in [6].

With `C=C1CC2(CCC(C(C)(C)C)CC2)OC1=O` (stereo not given), the Average skin reaction in test [7] was determined as 0; in test [8], 0.8; in test [9], 1.1. The No. of sensitive in test [4] was 1; in test [5] it was 6; in test [6] it was 8.

Consider `C=C1CC2(CC3CCC2C3)OC1=O` (stereo not given), for which the Average skin reaction amounted to 0 in test [7], 0.3 in test [8] and 0.2 in [9]. The No. of sensitive is 0 in test [4], 4 in [5] and 4 in test [6].
